The nature of series [1]: Cytotoxicity against human […] cells incubated for 48 hrs by CCK-8 assay. The series is classed as cell-based. Summed up: (§1)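 Cells from ATCC, passaged six times, grown in DMEM with 10% FBS and penicillin/streptomycin at 37 °C under 5% CO2. Seeded at 2500 cells/well, cultured overnight, treated 48 h, viability read by CCK-8. Run in triplicate; values are the mean of three experiments.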

Series [2] has as its target T1, NEDD8-activating enzyme E1 catalytic subunit (Homo sapiens, UniProt Q8TBC4).
T1 sequence (Q8TBC4 whole entry): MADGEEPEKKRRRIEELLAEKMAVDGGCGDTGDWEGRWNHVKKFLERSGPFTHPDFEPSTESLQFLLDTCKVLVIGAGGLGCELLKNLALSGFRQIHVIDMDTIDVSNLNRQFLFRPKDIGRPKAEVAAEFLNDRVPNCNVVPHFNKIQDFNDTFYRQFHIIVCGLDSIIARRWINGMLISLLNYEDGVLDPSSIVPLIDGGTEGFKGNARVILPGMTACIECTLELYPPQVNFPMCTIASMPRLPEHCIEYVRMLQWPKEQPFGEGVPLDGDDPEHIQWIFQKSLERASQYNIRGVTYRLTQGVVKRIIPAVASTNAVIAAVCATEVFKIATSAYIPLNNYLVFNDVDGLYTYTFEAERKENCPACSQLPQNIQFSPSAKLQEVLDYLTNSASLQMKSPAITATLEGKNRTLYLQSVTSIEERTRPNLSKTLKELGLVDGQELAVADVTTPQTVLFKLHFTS
In words: Inhibition of NAE (unknown origin)-mediated neddylation assessed as suppression of cullin1-Nedd8 adduct formation preincubated for 10 mins followed by ATP addition and measured after 30 mins by immunoblot analysis.

For another series, the system named is BEAS-2B. In words: Cytotoxicity against human BEAS-2B cells incubated for 48 hrs by CCK-8 assay. Format: cell-based. An outline of the steps: as §1
Background: Tetrazolium assays rely on reduction of a dye to a coloured formazan, in cell work by metabolically active cells.

In series [3] the test system is A549. Briefly: Antiproliferative activity against human A549 cells incubated for 48 hrs by CCK-8 assay. The series is classed as functional, cell-based. As to conditions: A549, 48 h. Summed up: as §1
In the next series the test system is NCI-H1299. In words: Antiproliferative activity against human H1299 cells incubated for 48 hrs by CCK-8 assay. The series is classed as functional, cell-based. As to conditions: NCI-H1299, 48 h. An outline of the steps: as §1
The subject of series [4] is A549. In words: Antiproliferative activity against human A549 cells assessed as inhibition of cell proliferation at 100 uM incubated for 48 hrs by CCK-8 assay relative to control. Format: functional. More on the design: scale not given: the % may be the effect or the level left. An outline of the steps:
as §1

Series [5] concerns the target T2, NEDD8-activating enzyme E1 regulatory subunit (Homo sapiens) (UniProt Q13564).
T2 sequence (whole entry): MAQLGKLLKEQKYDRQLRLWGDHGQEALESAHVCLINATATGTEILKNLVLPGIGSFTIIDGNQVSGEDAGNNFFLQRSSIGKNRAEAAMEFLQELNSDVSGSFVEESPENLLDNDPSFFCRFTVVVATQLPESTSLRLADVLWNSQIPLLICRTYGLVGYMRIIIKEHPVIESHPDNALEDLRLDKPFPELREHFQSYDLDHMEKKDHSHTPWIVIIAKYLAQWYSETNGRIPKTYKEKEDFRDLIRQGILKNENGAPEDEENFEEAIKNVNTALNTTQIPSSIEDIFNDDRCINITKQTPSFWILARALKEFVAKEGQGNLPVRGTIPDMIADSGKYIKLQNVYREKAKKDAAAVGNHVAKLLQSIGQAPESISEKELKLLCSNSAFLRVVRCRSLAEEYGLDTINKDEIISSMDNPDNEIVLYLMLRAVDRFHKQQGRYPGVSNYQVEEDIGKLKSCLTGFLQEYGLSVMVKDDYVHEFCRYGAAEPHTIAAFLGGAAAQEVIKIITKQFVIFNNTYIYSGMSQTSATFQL
In words: Inhibition of NAE (unknown origin)-mediated neddylation assessed as suppression of cullin1-Nedd8 adduct formation at 25 uM preincubated for 10 mins followed by ATP addition and measured after 30 mins by immunoblot analysis relative to control. As to conditions: time 40.0 min. Background: In western blotting, separated proteins are transferred to a membrane and probed.

The nature of series [6]: Toxicity in nude mouse assessed as effect on body weight at 30 mg/kg, qd after 24 days. The series is classed as organism-based. The following applies: in vivo, 576 h, time 24 day. Summed up:
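Female nude mice were inoculated subcutaneously with 2×10^6 A549 cells in 0.1 mL PBS. At tumor volume 70–100 mm³, mice were randomized into 5 groups of 6. Dosing was ip or oral gavage, once daily on a 5-days-on/2-days-off schedule, with 10% 2-hydroxypropyl-β-cyclodextrin/water as vehicle control. Body weight and tumor volume were measured every two days; tumors were weighed at sacrifice. Significance by two-tailed Student's t-test.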

Among the data in ChEMBL document CHEMBL4732082, “Development of novel benzimidazole-derived neddylation inhibitors for suppressing tumor growth invitro and invivo” (Eur J Med Chem, 2021) are IC50, Activity and inhibition values, retold here.

Usually IC50 stands for the concentration that inhibits the measured activity by half. Usually inhibition stands for the share of the control response that was lost under treatment.

Regarding `CCOc1nc2cccc(C(=O)NCCc3c[nH]c4ccccc34)c2n1Cc1ccc(-c2ccccc2-c2nnn[nH]2)cc1`, the IC50 stood at 44.7 µM in series [1]; 9.94 µM in series [2]; 37.9 µM with BEAS-2B; 19.1 µM in the series on A549 [3]; 18.2 µM in the series with NCI-H1299. The Activity in the series with A549 [4] came out at 71.6%. Also, the inhibition in series [5] was found to be 74.7%.

Consider `CCOc1nc2cccc(C(=O)OC(C)OC(=O)OC3CCCCC3)c2n1Cc1ccc(-c2ccccc2-c2nnn[nH]2)cc1` (stereo unspecified) [CANDESARTAN CILEXETIL], for which the IC50 in series [2] came to 16.4 µM. The Activity entry in series [6] was “Non-Toxic”.

For the molecule `CCOc1nc2cccc(C(=O)NCCc3cc(Cl)ccc3Cl)c2n1Cc1ccc(-c2ccccc2-c2nnn[nH]2)cc1`, the IC50 in series [1] amounted to 64.9 µM; in series [2] it was 6.67 µM; in the series with BEAS-2B, 80.8 µM; in the series on A549 [3], 39.3 µM; with NCI-H1299, 36.7 µM. The Activity with A549 [4] was 77.6%. In addition, in series [5], the inhibition was determined as 82.9%.
